Source: ChEMBL document CHEMBL3286350, “Aplysinellamides A-C, bromotyrosine-derived metabolites from an Australian Aplysinella sp. marine sponge” (2014)
Calls of active or inactive are those of the source. The rule behind the calls is not given here.

The molecules below were run on CCF-STTG1 (assay: Induction of apolipoprotein E secretion from human CCF-STTG1 cells at 30 uM after 96 hrs by ELISA relative to control).
Type: functional
Summary of the method: (§1)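 Human CCF-STTG1 astrocytoma cells were incubated with test compounds at concentrations of up to 40 μM for 96 h, and apolipoprotein E secretion was then measured. The assay was also applied to fractions.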

SMILES	fold change (FC)
CN(C)CCCOc1c(Br)cc(CCN(C)C)cc1Br [APLYSAMINE]	2

These molecules were tested on CCF-STTG1 (assay: Induction of apolipoprotein E secretion from human CCF-STTG1 cells up to 40 uM after 96 hrs by ELISA).
Type: functional, cell-based
Summary of the method: as §1

SMILES	Activity
COc1c(Br)cc(/C=C/C(=O)NCCCC[C@@H](N)C(=O)O)cc1Br	inactive
COc1ccc(C[C@H](N)C(=O)NCCc2cc(Br)c(OCCCN(C)C)c(Br)c2)cc1Br	inactive
COc1c(Br)cc(C(=O)O)cc1Br	inactive
CNCCc1cc(Br)c(OCCCN(C)C)c(Br)c1	inactive
COc1ccc(/C=C/C(=O)NCCCC[C@@H](N)C(=O)O)cc1Br	inactive
COc1ccc(/C=C/C(=O)NCCCCC(=O)O)cc1Br	inactive
CN(C)CCCOc1c(Br)cc(CC[N+](C)(C)O)cc1Br	inactive
CN(C)CCc1cc(Br)c(O)c(Br)c1	inactive
COc1ccc(CC(C(=O)O)[N+](C)(C)C)cc1Br (stereo not given)	inactive
